These results are taken from ChEMBL document CHEMBL2311375, “Synthesis and characterization of a small analogue of the anticancer natural product leinamycin” (Bioorg Med Chem, 2013).

The source made the active and inactive calls. The rule behind the calls is not given here.

Assay [1] can be described thus: Induction of oxidative supercoiled double-stranded plasmid DNA strand (unknown origin) cleavage at 250 uM after 3 to 15 hrs using ethidium bromide staining by agarose gel electrophoresis in presence of 375 uM 2-mercaptoethanol and catalase. Summed up:
(§1)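 Supercoiled plasmid DNA (30 μM bp) incubated 3–15 h at 37 °C in sodium phosphate buffer (50 mM, pH 7) with 10% v/v acetonitrile. Final concentrations: compound 250 μM, 2-mercaptoethanol 375 μM where added. Catalase (100 μg/mL) added before compound where used. Forms I and II resolved on 0.9% agarose gel (80 V, 3 h, 1x TAE), stained with ethidium bromide, visualized by UV and quantified by image analysis. Breaks per plasmid S = −ln f1, f1 = fraction form I.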

The nature of assay [2]: Induction of supercoiled double-stranded plasmid DNA strand (unknown origin) cleavage at 250 uM after 3 to 15 hrs using ethidium bromide staining by agarose gel electrophoresis. The gist of the method: as §1
Assay [3] is described as follows: Induction of oxidative supercoiled double-stranded plasmid DNA strand (unknown origin) cleavage at 250 uM after 3 to 15 hrs using ethidium bromide staining by agarose gel electrophoresis in presence of 375 uM 2-mercaptoethanol. Summed up: as §1

In the case of `CC(C)=CCCC1(C)CC(=O)S[S+]1[O-]` (configuration not stated), the outcome in assay [1] and in assay [2] was inactive. Moreover, in assay [3], the outcome was Active.

For `O=c1s[s+]([O-])c2ccccc12` (configuration not stated), the result in assay [1] and in assay [2] was inactive. Further, the result in assay [3] was Active.

Turning to `CC(C)=CCCC1(C)CC(=O)S[S+]1[O-]` (mixture of isomers), the outcome in assay [1] and in assay [2] was inactive. Further, the result in assay [3] was Active.

As for `CC(C)=CCCC1(C)CC(=O)S[S+]1[O-]` (single isomer, unassigned), the result in assay [1] and in assay [2] was inactive. Also, in assay [3], the outcome was Active.
